From ChEMBL document CHEMBL1123247, “Nucleoside conjugates. 7. Synthesis and antitumor activity of 1-beta-D-arabinofuranosylcytosine conjugates of ether lipids” (J Med Chem, 1986)

Key:
L1210 [1] = experiment: Antitumor activity against the ic implanted L1210 lymphoid leukemia in mice expressed as optimal dose (1 qd treatment schedule) required to produce greatest increase in life span was determined; format: functional, Mus musculus
How it was run: (§1)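 DBA/2J mice, groups of 6 (26-32 g), got 1 × 10^5 L1210 cells ic on day 0. Dosing was ip starting 24 h later, as a sonicated solution or suspension in 0.9% NaCl with 0.5% Tween-80, over a wide dose range. Mice were followed daily until death. Median survival T/C was taken from survivors per NCI protocols, and ILS = (T/C − 1) × 100. Active range means doses giving ILS ≥25%; optimal dose means greatest ILS.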

L1210 [2] = experiment: Antitumor activity against ip implanted L1210 leukemia in mice expressed as active dose range (1 qd treatment schedule) required to produce increase in life span by >25% was determined; Range is 50-400; format: functional, Mus musculus
How it was run: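 DBA/2J mice, groups of 6 (23-28 g), were inoculated ip with 1 × 10^6 L1210 cells on day 0. Dosing was ip from 24 h, in 0.9% NaCl with 0.5% Tween-80 (sonicated solution or suspension). Mice were observed daily until death or day 45. Median survival T/C followed NCI protocols, and ILS = (T/C − 1) × 100. Active range means doses giving ILS ≥25%; optimal dose means greatest ILS.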

L1210 [3] = experiment: Antitumor activity was determined against the ic implanted L1210 lymphoid leukemia in mice by percent increase in life span at 300 mg/kg (1 qd treatment schedule) dosage; format: functional, Mus musculus; how it was run: as §1
P388 [4] = experiment: Antitumor activity was determined against the ip implanted P388 leukemia in mice by percent median survival rate (treated/control) at 500 mg/kg (1 qd treatment schedule) dosage; >45.0/11.0; format: functional, Mus musculus; settings: route intraperitoneal
P388 [5] = experiment: Antitumor activity was determined against the ip implanted P388 leukemia in mice by 45-day survivors in mice at 500 mg/kg (1 qd treatment schedule) dosage; format: functional, Mus musculus; settings: route intraperitoneal
How it was run: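 DBA/2J mice, 23-33 g, in groups of 6, were inoculated ip with 1×10^6 P388 cells on day 0. Dosing was ip from 24 h on the stated schedules, in 0.9% NaCl with 0.5% Tween-80 (sonicated solution or suspension). Survival was followed daily until death or 45 days. Median T/C was calculated from survivors per NCI protocols, with ILS = (T/C − 1) × 100.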

P388 [6] = experiment: Antitumor activity was determined against the ip implanted P388 leukemia in mice by range in survival days at 133 mg/kg (treatment of 1,5,9qd schedule) dosage; Range is 31->45; format: functional, Mus musculus; settings: route intraperitoneal
P388 [7] = experiment: Antitumor activity was determined against the ip implanted P388 leukemia in mice by range in survival days at 500 mg/kg (1 qd treatment schedule) dosage; Range is 35->45; settings: route intraperitoneal
L1210 [8] = experiment: Antitumor activity was determined against the ic implanted L1210 lymphoid leukemia in mice by change in […] at 100 mg/kg (treatment of 1-5qd schedule) dosage; format: functional, Mus musculus
How it was run: (§2)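 DBA/2J mice, 6 per group (wt 26-32 g), inoculated ic with 1×10^5 L1210 cells on day 0. Dosing ip began 24 h after inoculation, with a sonicated solution or suspension in 0.9% NaCl containing 0.5% Tween-80, given over a range of doses. Animals were followed daily until death. Body weight change, median survival T/C, and %ILS = (T/C − 1) × 100 were computed from survivors per NCI protocols.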

L1210 [9] = experiment: Antitumor activity was determined against the ic implanted L1210 lymphoid leukemia in mice by percent increase in life span at 100 mg/kg (treatment of 1-5qd schedule) dosage; format: functional, Mus musculus; how it was run: as §1
P388 [10] = experiment: Antitumor activity was determined against the ip implanted P388 leukemia in mice by range in survival days at 133 mg/kg (treatment of 1,5,9qd schedule) dosage; Range is 23->45; format: functional, Mus musculus; settings: route intraperitoneal
P388 [11] = experiment: Antitumor activity against ip implanted P388 leukemia in mice expressed as active dose range (1-5qd treatment schedule) required to produce increase in life span by >25% was determined; Range is 40-60; format: functional, Mus musculus
How it was run: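 P388 leukemia: 1 × 10^6 cells were given ip on day 0 to DBA/2J mice, groups of 6 (23-33 g). Treatment was ip from 24 h after inoculation, vehicle 0.9% NaCl with 0.5% Tween-80. Mice were observed daily until death or 45 days. Median survival T/C was calculated from survivors per NCI protocols, and ILS = (T/C − 1) × 100. Active range means doses giving ILS ≥25%; optimal dose means greatest ILS.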

P388 [12] = experiment: Antitumor activity was determined against the ip implanted P388 leukemia in mice by change in […] at 60 mg/kg (treatment of 1-5qd schedule) dosage; format: functional, Mus musculus; settings: route intraperitoneal
How it was run: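 P388 leukemia, 1×10^6 cells implanted ip on day 0 into DBA/2J mice, groups of 6 (wt 23-33 g). Dosing ip started 24 h post-inoculation, vehicle 0.9% NaCl containing 0.5% Tween-80. Animals were observed daily until death or 45 days. Outputs were weight change, median survival T/C from survivors per NCI protocols, and %ILS = (T/C − 1) × 100.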

L1210 [13] = experiment: Antitumor activity was determined against the ic implanted L1210 lymphoid leukemia in mice by median survival time at 167 mg/kg (treatment of 1, 5, 9qd schedule) dosage; 21.0/7.0
L1210 [14] = experiment: Antitumor activity was determined against the ic implanted L1210 lymphoid leukemia in mice by range in survival days at 500 mg/kg (treatment of 1qd schedule) dosage; Range is 18-23
L1210 [15] = experiment: Antitumor activity was determined against the ip implanted L1210 leukemia in mice by 45-day survivors in mice at 100 mg/kg (treatment of 1-5qd schedule) dosage; format: functional, Mus musculus; settings: route intraperitoneal
How it was run: (§3)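 DBA/2J mice in groups of 6 (wt 23-28 g) were inoculated ip with 1×10^6 L1210 cells on day 0. Dosing was ip from 24 h, in 0.9% NaCl with 0.5% Tween-80 (conjugates sonicated), across a range of doses. Mice were observed daily until death or 45 days. Median T/C was computed from survivors per NCI protocols, and ILS = (T/C − 1)×100.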

HL-60 = experiment: Compound was tested for the inhibition of human HL60 Leukemia; format: functional, cell-based
How it was run: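 Human leukemia and solid tumor cells in culture were exposed to compound for 48 h. Viability was scored by trypan blue dye exclusion. IC50 (50% inhibition) was estimated from response curves of three separate experiments.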

L1210 [16] = experiment: Antitumor activity was determined against the ic implanted L1210 lymphoid leukemia in mice by change in […] at 100 mg/kg (treatment of 1-9qd schedule) dosage; format: functional, Mus musculus; how it was run: as §2
L1210 [17] = experiment: Antitumor activity was determined against the ip implanted L1210 leukemia in mice by percent increase in life span at 200 mg/kg (treatment of 1-5qd schedule) dosage; format: functional, Mus musculus; settings: route intraperitoneal; how it was run: as §3
P388 [18] = experiment: Antitumor activity was determined against the ip implanted P388 leukemia in mice by percent median survival rate (treated/control) at 200 mg/kg (treatment of 1-5qd schedule) dosage; 23.0/11.0; format: functional, Mus musculus; settings: route intraperitoneal

Compound: CCCCCCCCCCCCCCCC(=O)OC[C@H](COP(=O)(O)OP(=O)(O)OC[C@H]1O[C@@H](n2ccc(N)nc2=O)[C@@H](O)[C@@H]1O)OC(=O)CCCCCCCCCCCCCCC
- Optimal dose (L1210 [1]): 300 mg
- Active dose range (L1210 [2]): 50 mg/kg/day
- ILS (L1210 [3]): 200
- T/C (P388 [4]): >45%
- Survivors (P388 [5]): 4
- Range (P388 [6]): 31
- Range (P388 [7]): 35

Compound: CCCCCCCCCCCCCCCCOCC(COP(=O)(O)OP(=O)(O)OC[C@H]1O[C@@H](n2ccc(N)nc2=O)[C@@H](O)[C@@H]1O)OC(=O)CCCCCCCCCCCCCCC (mixture of isomers)
- Weight change (L1210 [8]): -2.03 g mouse-1
- ILS (L1210 [9]): 214
- Range (P388 [10]): 23
- Active dose range (P388 [11]): 40 mg/kg/day
- Weight change (P388 [12]): -3.3 g mouse-1
- median survival time (L1210 [13]): 21 days
- Range (L1210 [14]): 18

Compound: CCCCCCCCCCCCCCCCCCOCC(COP(=O)(O)OP(=O)(O)OC[C@H]1O[C@@H](n2ccc(N)nc2=O)[C@@H](O)[C@@H]1O)OC(=O)CCCCCCCCCCCCCCC (mixture of isomers)
- Survivors (L1210 [15]): 0

Compound: Nc1ccn([C@@H]2O[C@H](CO)[C@@H](O)[C@@H]2O)c(=O)n1 [CYTARABINE]
- IC50 (HL-60): 130 nM
- Weight change (L1210 [16]): -5.8
- ILS (L1210 [17]): 143
- T/C (P388 [18]): 23%
